Values after ≈ are worked out from the molar mass of the structure shown. Active and inactive are the calls of the source. The rule behind the calls is not given here.
Legend:
Bacillus subtilis [1] = test: Antibacterial activity against Bacillus subtilis JCM 1465 assessed as induction of pore formation-associated efflux of ATP by fluorescence assay; assay type: functional, organism-based
Method in brief: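 ATP efflux from B. subtilis JCM 1465T cells treated with lantibiotic at 10× MIC, detected with a Lucifer-HS ATP detection kit. Run twice, representative data shown.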

Listeria innocua = test: Antibacterial activity against Listeria innocua ATCC 33090; assay type: functional
Method in brief: (§1)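 Spot-on-lawn method against each indicator strain, giving MIC. Activity determined at least twice per lantibiotic.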

Micrococcus luteus = test: Antibacterial activity against Micrococcus luteus IFO 12708; assay type: functional; method in brief: as §1
Bacillus subtilis [2] = test: Antibacterial activity against Bacillus subtilis JCM 1465 assessed as induction of pore formation-associated efflux of K+ ion by fluorescence assay; assay type: functional, organism-based
Method in brief: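 K+ efflux from B. subtilis JCM 1465T cells exposed to lantibiotic at 10× MIC, measured with potassium-binding benzofuran isophthalate-AM (PBFI). Expressed relative to total K+ released after adding 1 μM nisin (100%). Run twice.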

Lactococcus lactis = test: Antibacterial activity against Lactococcus lactis ATCC 19435; assay type: functional; method in brief: as §1
Lactobacillus sakei [3] = test: Bacteriostatic against Lactobacillus sakei JCM 1157 assessed as lysis of cell after 24 hrs by spectrophotometry; assay type: functional; conditions: Latilactobacillus sakei
Lactobacillus sakei [4] = test: Bacteriostatic against Lactobacillus sakei JCM 1157 assessed as decrease in cell viability after 24 hrs by turbidity assay; assay type: functional; conditions: Latilactobacillus sakei
Enterococcus faecalis = test: Antibacterial activity against Enterococcus faecalis TUA 1344L; assay type: functional; method in brief: as §1
Bacillus subtilis [5] = test: Antibacterial activity against Bacillus subtilis JCM 1465 assessed as single arrangement of initial stage of septal orientation by microscopy; assay type: functional, organism-based
Method in brief: (§2)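 B. subtilis JCM 1465T treated at 10× MIC for 90 min against an untreated control, then prepared for transmission electron microscopy. Longitudinal and cross sections examined.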

Bacillus subtilis [6] = test: Antibacterial activity against Bacillus subtilis JCM 1465 assessed as decrease in bacterial cell wall thickness by microscopy; assay type: functional, organism-based; method in brief: as §2
Lactobacillus sakei [7] = test: Antibacterial activity against Lactobacillus sakei JCM 1157; assay type: functional; conditions: Latilactobacillus sakei; method in brief: as §1
Staphylococcus carnosus = test: Antibacterial activity against Staphylococcus carnosus TM300; assay type: functional; method in brief: as §1
Bacillus subtilis [8] = test: Antibacterial activity against Bacillus subtilis JCM 1465; assay type: functional; method in brief: as §1
Bacillus subtilis [9] = test: Antibacterial activity against Bacillus subtilis JCM 1465 assessed as dissipation of membrane potential by fluorescence assay; assay type: functional, organism-based
Cell membrane = test: Binding affinity to cell membrane of Bacillus subtilis JCM 1465 assessed as dissipation of nisin A-induced membrane potential
Bacillus subtilis [10] = test: Antibacterial activity against Bacillus subtilis JCM 1465 assessed as detachment of plasma membrane from cell wall by microscopy; assay type: functional, organism-based; method in brief: as §2
[11] = system: Lactiplantibacillus plantarum; test: Antibacterial activity against Lactobacillus plantarum ATCC 14617; assay type: functional; conditions: ATCC 14917, in the assay text read “ATCC 14917” for “ATCC 14617”; method in brief: as §1

| MIC (Listeria innocua) [µM] | MIC (Micrococcus luteus) [µM] | MIC (Lactococcus lactis) [µM] | MIC (Enterococcus faecalis) [µM] | MIC (Lactobacillus sakei [7]) [µM] | MIC (Staphylococcus carnosus) [µM] | MIC (Bacillus subtilis [8]) [µM] | Activity (Cell membrane) | Compound | Activity (Bacillus subtilis [1]) | Activity (Bacillus subtilis [2]) | Activity (Lactobacillus sakei [3]) | Activity (Lactobacillus sakei [4]) | Activity (Bacillus subtilis [5]) | Activity (Bacillus subtilis [6]) | Activity (Bacillus subtilis [9]) | Activity (Bacillus subtilis [10]) | MIC [11] [µM] |
| --- | --- | --- | --- | --- | --- | --- | --- | --- | --- | --- | --- | --- | --- | --- | --- | --- | --- |
| 16.6 (≈ 49.2 µg/mL) | 2.08 (≈ 6.16 µg/mL) | 0.52 (≈ 1.54 µg/mL) | 4.16 (≈ 12.3 µg/mL) | 0.26 (≈ 0.769 µg/mL) | 0.26 (≈ 0.769 µg/mL) | 0.26 (≈ 0.769 µg/mL) |  | C/C=C1\NC(=O)[C@H](Cc2ccccc2)NC(=O)[C@H](C(C)C)NC(=O)[C@H](Cc2ccccc2)NC(=O)[C@H](CCC(N)=O)NC(=O)[C@H](Cc2ccccc2)NC(=O)[C@@H]2CSC[C@@H](C(=O)N[C@@H](CO)C(=O)O)NC(=O)[C@H](CSC[C@@H]3NC(=O)[C@H](C(C)C)NC(=O)[C@@H](NC(=O)[C@@H]4CCCN4C(=O)[C@@H](NC(=O)[C@@H](NC(=O)CNC(=O)[C@H](CO)NC(=O)[C@H](CCCCN)NC(=O)[C@H](CCCCN)NC(=O)[C@@H](N)CCCCN)C(C)C)[C@@H](C)CC)[C@H](C)SC[C@H](NC(=O)[C@H](CC(=O)O)NC(=O)[C@H](Cc4cnc[nH]4)NC3=O)C(=O)N[C@@H](Cc3cnc[nH]3)C(=O)N[C@@H](CCSC)C(=O)N[C@@H](CC(N)=O)C(=O)N2)NC1=O | inactive | inactive | Active | Active | Active | Active | inactive |  |  |
| 0.065 (≈ 0.225 µg/mL) | 0.032 (≈ 0.111 µg/mL) | 0.065 (≈ 0.225 µg/mL) | 0.26 (≈ 0.902 µg/mL) | 0.008 (≈ 0.0277 µg/mL) | 0.016 (≈ 0.0555 µg/mL) | 0.008 (≈ 0.0277 µg/mL) | Active | C=C(NC(=O)[C@@H](NC(=O)[C@H](Cc1cnc[nH]1)NC(=O)[C@@H](NC(=O)[C@H](CO)NC(=O)[C@@H]1CSC(C)[C@@H]2NC(=O)[C@H](C)NC(=O)[C@@H](NC(=O)N(CCCCN)C(=O)[C@H](CCCCN)NC(=O)[C@@H](CCSC)NC(=O)[C@H](CC(N)=O)NC(=O)[C@@H]3CSC(C)[C@H](NC(=O)[C@H](CCCCN)NC(=O)[C@@H]4CSC(C)[C@H](NC(=O)[C@@H]5CSC[C@H](NC(=O)/C(=C/C)NC(=O)[C@@H](N)[C@@H](C)CC)C(=O)N[C@@H](CC(C)C)C(=O)NC(=C)C(=O)N[C@@H](CC(C)C)C(=O)N5)C(=O)N5CCC[C@H]5C(=O)NCC(=O)N4)C(=O)NCC(=O)N[C@@H](C)C(=O)N[C@@H](CC(C)C)C(=O)N[C@H](CCSC)C(=O)NCC(=O)N3)C(C)SC[C@H](NC2=O)C(=O)N[C@@H](Cc2cnc[nH]2)C(=O)N1)[C@@H](C)CC)C(C)C)C(=O)N[C@@H](CCCCN)C(=O)O (stereo partly specified) | Active | Active |  |  |  |  |  | Active | 1.04 (≈ 3.61 µg/mL) |

Reference: ChEMBL document CHEMBL1649563, “Nukacin ISK-1, a bacteriostatic lantibiotic” (2009)
